# Measurements taken from paper PMC8711093 (Nature, 2021).
# Residue numbers refer to the chain shown, from its start. “Also recorded” adds a separate entry of the source.
# How the values were obtained:
# dorsal horn neurons = experiment: Spinal cord slice electrophysiology; type: cell-based, rat; conditions: for increase in eEPSC amplitude from baseline: reversal of the ADO tone; for sEPSC frequency and amplitude: nerve-injured rats, superfusion, reversed by DPCPX, n=8
# How it was run: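 Parasagittal lumbar cord slices (340 μm) from PNL and sham Sprague-Dawley rats, 9-15 weeks, cut in ice-cold sucrose ACSF and superfused at 2 ml/min, 34°C. Whole-cell voltage clamp at −70 mV in lamina I-II neurons; Cs-based internal with QX-314. eEPSCs evoked by dorsal root stimulation (C and A fibre) with gabazine 10 μM and strychnine 0.5 μM. Test compound superfused after stable baseline, then 1 μM DPCPX.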
# [1] = target: T1, human A1R expressed in CHO cells (Homo sapiens, UniProt P30542); type: cell-based
# T1 sequence (P30542 1-326): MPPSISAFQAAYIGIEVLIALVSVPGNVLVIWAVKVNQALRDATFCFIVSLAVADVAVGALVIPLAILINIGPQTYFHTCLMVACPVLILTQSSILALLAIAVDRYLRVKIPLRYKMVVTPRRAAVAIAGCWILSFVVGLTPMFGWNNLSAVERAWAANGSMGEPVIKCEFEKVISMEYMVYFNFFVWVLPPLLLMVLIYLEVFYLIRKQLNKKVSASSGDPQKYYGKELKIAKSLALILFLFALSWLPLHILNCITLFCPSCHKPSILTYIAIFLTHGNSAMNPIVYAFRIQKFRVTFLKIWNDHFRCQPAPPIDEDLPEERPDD
# How it was run: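 FlpIN-CHO cells stably expressing WT A1R, grown in DMEM with 20 mM HEPES, 5% FBS and hygromycin B; seeded at 20,000 cells/well overnight. At 37°C in HEPES-buffered saline with rolipram, pH 7.45: 30 min preincubation, 10 min test compound, then 3 μM forskolin ± increasing ADO for 30 min. Stopped with ice-cold ethanol; cAMP expressed as % of forskolin response.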
# mutant A1R [2] = target: T2, mutant A1R (Homo sapiens, UniProt P30542, F275V); type: binding; conditions: F275^7.40V
# T2 sequence (P30542 1-326 F275V): T1 sequence (P30542 1-326) with F275V
# mutant A1R [3] = target: T3, mutant A1R (Homo sapiens, UniProt P30542, L276A); type: binding; conditions: L276^7.41A
# T3 sequence (P30542 1-326 L276A): T1 sequence (P30542 1-326) with L276A
# mutant A1R [4] = type: binding, human; conditions: bulkier side chains at position 7.44 (G279^7.44)
# mutant A1R [5] = target: T4, mutant A1R (Homo sapiens, UniProt P30542, M283V); type: binding; conditions: M283^7.48V
# T4 sequence (P30542 1-326 M283V): T1 sequence (P30542 1-326) with M283V
# mutant A1R [6] = target: T5, mutant A1R (Homo sapiens, UniProt P30542, S246A); type: binding; conditions: S246^6.47A
# T5 sequence (P30542 1-326 S246A): T1 sequence (P30542 1-326) with S246A
# mutant A1R [7] = target: T6, mutant A1R (Homo sapiens, UniProt P30542, L242A/L245A); type: binding; conditions: alanine mutation of both L242^6.43 and L245^6.46
# T6 sequence (P30542 1-326 L242A/L245A): T1 sequence (P30542 1-326) with L242A, L245A
# rat atrial beat rate = experiment: Isolated rat atrial experiments; conditions: isolated rat atria, concentration-response
# [8] = target: A1R-rHDL particles with Gi2 heterotrimeric protein (Homo sapiens, UniProt P30542); experiment: [3H]DPCPX dissociation at A1R-rHDL particles with saturating Gi2; type: binding; conditions: 30 μM MIPS521; saturating concentration of Gi2; SLV320 isotopic dilution
# A1R-rHDL particles with Gi2 heterotrimeric protein, sequence (P62873 whole entry, one chain of several): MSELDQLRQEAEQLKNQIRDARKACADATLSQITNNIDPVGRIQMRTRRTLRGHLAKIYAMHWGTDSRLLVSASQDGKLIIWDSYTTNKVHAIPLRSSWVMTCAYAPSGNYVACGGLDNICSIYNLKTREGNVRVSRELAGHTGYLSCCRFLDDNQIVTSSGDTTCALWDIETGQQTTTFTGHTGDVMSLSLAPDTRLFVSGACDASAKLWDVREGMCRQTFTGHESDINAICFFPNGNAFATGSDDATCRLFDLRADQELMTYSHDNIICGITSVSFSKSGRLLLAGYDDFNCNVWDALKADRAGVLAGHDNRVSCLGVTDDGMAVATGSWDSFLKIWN
# A1R-rHDL particles with Gi2 heterotrimeric protein, sequence (P59768 2-68, one chain of several, further chain): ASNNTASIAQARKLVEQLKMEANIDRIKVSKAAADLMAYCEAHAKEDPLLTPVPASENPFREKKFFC
# A1R-rHDL particles with Gi2 heterotrimeric protein, sequence (P04899 2-355, one chain of several, further chain): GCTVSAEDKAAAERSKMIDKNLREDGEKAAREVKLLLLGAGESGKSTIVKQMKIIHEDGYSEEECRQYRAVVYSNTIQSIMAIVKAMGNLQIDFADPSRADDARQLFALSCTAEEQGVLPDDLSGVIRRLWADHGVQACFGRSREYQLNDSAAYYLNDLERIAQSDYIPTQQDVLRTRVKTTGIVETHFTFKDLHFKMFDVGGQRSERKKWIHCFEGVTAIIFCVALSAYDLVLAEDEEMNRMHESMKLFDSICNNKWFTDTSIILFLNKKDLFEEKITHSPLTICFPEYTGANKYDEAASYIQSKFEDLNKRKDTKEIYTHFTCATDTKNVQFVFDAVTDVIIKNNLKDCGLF
# How it was run: (§1)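 Purified A1R reconstituted into MSP1D1 nanodiscs (POPC:POPG 3:2; molar ratio 1:10:800) for 1 h at 4°C, then Bio-beads overnight; empty discs removed on anti-Flag resin. Particles ± Gi2 heterotrimer (1:50 molar) were equilibrated 1 h with 2 nM [3H]DPCPX ± 30 μM test compound. Dissociation started with excess SLV320, filtered on GF/C and counted. Fitted to mono-exponential decay; n = 3-5, duplicate.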
# nerve-injured rats [9] = experiment: Conditioned place preference; type: in vivo, rat; conditions: intrathecal; for time spent in the drug paired chamber: nerve-injured rats, n=8
# How it was run: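 Male and female Sprague-Dawley rats, 10-16 weeks, with partial sciatic nerve ligation and lumbar intrathecal catheters. Three-chamber box; pre-conditioning began 10 days post-surgery, excluding rats spending >80% of time in one chamber. Vehicle (DMSO/saline 60:40 or saline) was paired with one chamber in the morning and intrathecal drug with the opposite chamber 4 h later, counterbalanced. Rats were recorded 15 min with free access 20 h later; n = 8/group; morphine positive control.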
# [10] = Stability in human plasma; type: in vitro ADME
# [11] = target: T7, A1R alone reconstituted in rHDL (Homo sapiens, UniProt P30542); experiment: [3H]DPCPX dissociation at A1R-rHDL particles, absence of G protein; type: binding; conditions: 30 μM MIPS521, SLV320 isotopic dilution
# T7 sequence (P30542 1-326): T1 sequence (P30542 1-326)
# How it was run: as §1
# nerve-injured rats [12] = type: in vivo, rat; conditions: intrathecal
# How it was run: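 Sciatic nerve partially ligated (one third to one half) under isoflurane; allodynia confirmed at day 14. Intrathecal catheters placed at day 12 in male and female Sprague-Dawley rats, 9-14 weeks. After baseline, blinded 10 μL dose (DMSO/saline 60:40) plus 25 μL saline flush. Von Frey filaments 0.52-14.8 g, up-down method, over a time course, including 1 h post-dose. n = 8-10; catheter placement checked with lignocaine.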
# Stability in rat plasma = type: in vitro ADME
# rats = experiment: Rotarod; type: in vivo, rat
# [13] = operational model, ADO, 3 μM forskolin
# [14] = intrathecal, compared to vehicle controls, n=3-4
smiles,measurement,setting,value
"CCCn1c(=O)c2[nH]c(C3CCCC3)nc2n(CCC)c1=O [DPCPX, reference compound]",increase in eEPSC amplitude from baseline,dorsal horn neurons; nerve-injured animals,19.7 ± 6.1%
same,increase in eEPSC amplitude from baseline,dorsal horn neurons; sham controls,7.89 ± 2.7%
Nc1scc(-c2cc(C(F)(F)F)cc(C(F)(F)F)c2)c1C(=O)c1ccc(Cl)cc1 [MIPS521],"affinity for the A1R allosteric site, pKB","[1]; operational model of allosterism and agonism, ADO, 3 μM forskolin, n=3",4.95 ± 0.40
same,"positive cooperativity with ADO, Log αβ",[1]; [13],1.81 ± 0.53
same,"direct allosteric agonism / signaling efficacy, Log τB","[1]; operational model, recombinant CHO cells",0.96 ± 0.34
same,change in PAM affinity (pKB) vs wild type,mutant A1R [2],decrease in affinity
same,change in PAM affinity (pKB) vs wild type,mutant A1R [3],significantly decreased MIPS521 affinity
same,change in PAM affinity (pKB) vs wild type,mutant A1R [4],significant loss of both modulator affinity and cooperativity
same,change in binding cooperativity (log α) with NECA vs wild type,mutant A1R [4],significant loss of both modulator affinity and cooperativity
same,change in PAM affinity (pKB) vs wild type,mutant A1R [5],significantly reduced the affinity
same,change in PAM affinity (pKB) vs wild type,mutant A1R [6],significant decrease in both PAM affinity and cooperativity
same,change in binding cooperativity (log α) with NECA vs wild type,mutant A1R [6],significant decrease in both PAM affinity and cooperativity
same,change in PAM affinity (pKB) vs wild type,mutant A1R [7],no effect on affinity
same,change in binding cooperativity (log α) with NECA vs wild type,mutant A1R [7],significant decrease in PAM cooperativity
same,sEPSC frequency and amplitude,dorsal horn neurons,reduced
same,pEC50 for reducing eEPSCs,"dorsal horn neurons; spinal cord from nerve-injured animals, n=4-12",6.9 ± 0.4
same,effect on rat atrial beat rate,rat atrial beat rate,minimal effect
same,effect on dissociation of pre-equilibrated [3H]DPCPX,[8],even more profound retardation
same,time spent in the drug paired chamber,nerve-injured rats [9]; 10 μg,increased the time nerve-injured rats spent in the drug paired chamber
same,spontaneous pain,nerve-injured rats [9]; lower dose than VCP171 (10 μg),significantly reduced spontaneous pain
same,stability in plasma,[10]; 4-hour incubation period,stable
same,effect on dissociation of pre-equilibrated [3H]DPCPX,[11],no effect
same,mechanical hyperalgesia (paw withdrawal threshold),nerve-injured rats [12]; compared with VCP171,reversed the mechanical hyperalgesia at lower concentrations than VCP171
same,stability in plasma,Stability in rat plasma; 4-hour incubation period,stable
same,rotarod latency to fall / motor function,rats; [14],neither MIPS521 nor VCP171 affected motor function; also recorded: not significantly different to vehicle controls
"Nc1scc(-c2cccc(C(F)(F)F)c2)c1C(=O)c1ccccc1 [VCP171, (2-amino-4-(3-(trifluoromethyl)phenyl)thiophen-3-yl)(phenyl)methanone]",Kb,[1],3.16 µM
same,"positive cooperativity with ADO, Log αβ",[1]; [13],0.76 ± 0.25
same,sEPSC frequency and amplitude,dorsal horn neurons,reduced
same,spontaneous pain,nerve-injured rats [9]; 30 μg (highest dose),reduced spontaneous pain
same,time spent in the drug paired chamber,nerve-injured rats [9]; 30 μg,increased the time nerve-injured rats spent in the drug paired chamber
same,time stable in plasma,[10],at least 4 h
same,allodynia (paw withdrawal threshold),nerve-injured rats [12]; 30 μg,small reduction of allodynia
same,paw withdrawal threshold,nerve-injured rats [12]; 1-10 μg,no effect
same,time stable in plasma,Stability in rat plasma,at least 4 h
same,rotarod latency to fall / motor function,"rats; both, Sprague Dawley, rat, in vivo",neither MIPS521 nor VCP171 affected motor function
same,rotarod latency to fall / motor function,"rats; rat, in vivo",not significantly different to vehicle controls
"CN1CC[C@]23c4c5ccc(O)c4O[C@H]2[C@@H](O)C=C[C@H]3[C@H]1C5 [morphine, reference compound]",time spent in the drug paired chamber,nerve-injured rats [9]; 10 μg,increased the time nerve-injured rats spent in the drug paired chamber
same,rotarod latency to fall / motor function,rats; [14],reduces rotarod latency to fall
